Converted amounts (≈) assume the structure as drawn. The source made the active and inactive calls. The calls are words filed in the database; no cut-off is given here.
How the values were obtained:
Enterococcus faecalis = experiment: Antimicrobial activity against Enterococcus faecalis INCQS 00234 ATCC 29212 assessed as zone of inhibition at 5 mg/ml after 18 to 24 hrs by disc diffusion method; format: functional; conditions: ATCC 29212 INCQS 00234, read-out: IZ
[1] = Hemolytic activity against human erythrocytes assessed as hemolysis at 200 ug/ml after 3 hrs by spectrophotometric analysis relative to control; format: ADME, cell-based, Erythrocyte; conditions: read-out: Activity
Method in brief: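 Erythrocytes collected in citrate tubes, washed three times with PBS pH 7.4 by centrifugation and resuspended in PBS. Incubated with compounds at 200 µg/mL for 3 h at 37°C. Released hemoglobin was read in the supernatant at 545 nm against 1% Triton X-100 (complete lysis) and 1% DMSO (negative control). Below 10% hemolysis was taken as hemocompatible. Three independent experiments.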

[2] = test system: Staphylococcus epidermidis; experiment: Antimicrobial activity against Staphylococcus epidermidis INCQS 00016 ATCC 12228 assessed as zone of inhibition at 5 mg/ml after 18 to 24 hrs by disc diffusion method; format: functional; conditions: ATCC 12228 INCQS 00016, read-out: IZ
Klebsiella pneumoniae = experiment: Antimicrobial activity against Klebsiella pneumoniae INCQS 00083 ATCC 4352 assessed as zone of inhibition at 5 mg/ml after 18 to 24 hrs by disc diffusion method; format: functional; conditions: read-out: IZ
Pseudomonas aeruginosa [3] = experiment: Antimicrobial activity against Pseudomonas aeruginosa INCQS 00099 ATCC 27853 assessed as zone of inhibition at 5 mg/ml after 18 to 24 hrs by disc diffusion method; format: functional; conditions: read-out: IZ
Staphylococcus simulans [4] = experiment: Antimicrobial activity against Staphylococcus simulans INCQS 00254 ATCC 27851 assessed as zone of inhibition at 5 mg/ml after 18 to 24 hrs by disc diffusion method; format: functional; conditions: read-out: IZ
Staphylococcus aureus [5] = experiment: Antimicrobial activity against methicillin-resistant Staphylococcus aureus BMB9393 assessed as zone of inhibition at 5 mg/ml after 18 to 24 hrs by disc diffusion method; format: functional; conditions: read-out: IZ
Staphylococcus aureus [6] = experiment: Antimicrobial activity against Staphylococcus aureus INCQS 00015 ATCC 25923 assessed as zone of inhibition at 5 mg/ml after 18 to 24 hrs by disc diffusion method; format: functional; conditions: read-out: IZ
Proteus mirabilis = experiment: Antimicrobial activity against Proteus mirabilis INCQS 00095 ATCC 15290 assessed as zone of inhibition at 5 mg/ml after 18 to 24 hrs by disc diffusion method; format: functional; conditions: read-out: IZ
Escherichia coli [7] = experiment: Antimicrobial activity against Escherichia coli INCQS 00033 ATCC 25922 assessed as zone of inhibition at 5 mg/ml after 18 to 24 hrs by disc diffusion method; format: functional; conditions: ATCC 25922 INCQS 00033, read-out: IZ
Pseudomonas aeruginosa [8] = experiment: Bactericidal activity against Pseudomonas aeruginosa INCQS 00099 ATCC 27853 incubated for 24 hrs followed by transfer of microbial suspension to agar plates and measured after 24 hrs post transfer by resazurin dye-based colorimetric analysis; format: functional; conditions: INCQS 00099 ATCC 27853, 24 h, read-out: MBC99.9
Method in brief: (§1)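 For MBC, 10 µL from each clear MIC well was plated on agar and incubated 24 h at 37°C. MBC is the minimum concentration inhibiting 99.9% of growth. […] Triplicate.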

Staphylococcus aureus [9] = experiment: Bactericidal activity against methicillin-resistant Staphylococcus aureus BMB9393 at 256 ug/ml incubated for 24 hrs followed by transfer of microbial suspension to agar plates and measured after 24 hrs post transfer by resazurin dye-based colorimetric analysis; format: functional, organism-based
Method in brief: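 From MIC wells with no visible growth, 10 µL is transferred to agar plates and incubated 24 h at 37°C. MBC is the minimum concentration inhibiting 99.9% of growth. […] Triplicate.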

Staphylococcus aureus [10] = experiment: Antimicrobial activity against methicillin-resistant Staphylococcus aureus BMB9393 at 256 ug/ml after 24 hrs by microdilution assay; format: functional, organism-based
Staphylococcus aureus [11] = experiment: Antimicrobial activity against Staphylococcus aureus INCQS 00015 ATCC 25923 at 256 ug/ml after 24 hrs by microdilution assay; format: functional, organism-based
[12] = test system: Staphylococcus epidermidis; experiment: Antimicrobial activity against Staphylococcus epidermidis INCQS 00016 ATCC 12228 after 24 hrs by microdilution assay; format: functional; conditions: ATCC 12228 INCQS 00016, 24 h
Escherichia coli [13] = experiment: Bactericidal activity against Escherichia coli INCQS 00033 ATCC 25922 incubated for 24 hrs followed by transfer of microbial suspension to agar plates and measured after 24 hrs post transfer by resazurin dye-based colorimetric analysis; format: functional; conditions: ATCC 25922 INCQS 00033, 24 h, read-out: MBC99.9; method in brief: as §1
Pseudomonas aeruginosa [14] = experiment: Ratio of MBC99.9 to MIC for Pseudomonas aeruginosa INCQS 00099 ATCC 27853; format: functional
Method in brief: (§2)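 MBC/MIC ratio from the 24 h, 37°C microdilution MIC and the agar-plating MBC (99.9% growth inhibition). A ratio ≤2 was classed as bactericidal and ≥4 as bacteriostatic.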

Staphylococcus simulans [15] = experiment: Bactericidal activity against Staphylococcus simulans INCQS 00254 ATCC 27851 at 256 ug/ml incubated for 24 hrs followed by transfer of microbial suspension to agar plates and measured after 24 hrs post transfer by resazurin dye-based colorimetric analysis; format: functional, organism-based; method in brief: as §1
Escherichia coli [16] = experiment: Antimicrobial activity against Escherichia coli INCQS 00033 ATCC 25922 after 24 hrs by microdilution assay; format: functional; conditions: ATCC 25922 INCQS 00033, 24 h
Pseudomonas aeruginosa [17] = experiment: Antimicrobial activity against Pseudomonas aeruginosa INCQS 00099 ATCC 27853 after 24 hrs by microdilution assay; format: functional; conditions: INCQS 00099 ATCC 27853, 24 h
[18] = test system: Staphylococcus epidermidis; experiment: Bactericidal activity against Staphylococcus epidermidis INCQS 00016 ATCC 12228 incubated for 24 hrs followed by transfer of microbial suspension to agar plates and measured after 24 hrs post transfer by resazurin dye-based colorimetric analysis; format: functional; conditions: ATCC 12228 INCQS 00016, 24 h, read-out: MBC99.9; method in brief: as §1
Escherichia coli [19] = experiment: Ratio of MBC99.9 to MIC for Escherichia coli INCQS 00033 ATCC 25922; format: functional, ATCC 25922 INCQS 00033; method in brief: as §2
[20] = test system: Staphylococcus epidermidis; experiment: Ratio of MBC99.9 to MIC for Staphylococcus epidermidis INCQS 00016 ATCC 12228; format: functional, ATCC 12228 INCQS 00016; method in brief: as §2
Staphylococcus simulans [21] = experiment: Antimicrobial activity against Staphylococcus simulans INCQS 00254 ATCC 27851 at 256 ug/ml after 24 hrs by microdilution assay; format: functional, organism-based
Staphylococcus aureus [22] = experiment: Bactericidal activity against Staphylococcus aureus INCQS 00015 ATCC 25923 at 256 ug/ml incubated for 24 hrs followed by transfer of microbial suspension to agar plates and measured after 24 hrs post transfer by resazurin dye-based colorimetric analysis; format: functional, organism-based; method in brief: as §1

Compound	zone of inhibition at 5000 µg/mL (Enterococcus faecalis) [mm]	hemolysis at 3 h, 200 ug/ml [1] [%]	zone of inhibition at 5000 µg/mL [2] [mm]	zone of inhibition at 5000 µg/mL (Klebsiella pneumoniae) [mm]	zone of inhibition at 5000 µg/mL (Pseudomonas aeruginosa [3]) [mm]	zone of inhibition at 5000 µg/mL (Staphylococcus simulans [4]) [mm]	zone of inhibition at 5000 µg/mL (Staphylococcus aureus [5]) [mm]	zone of inhibition at 5000 µg/mL (Staphylococcus aureus [6]) [mm]	zone of inhibition at 5000 µg/mL (Proteus mirabilis) [mm]	zone of inhibition at 5000 µg/mL (Escherichia coli [7]) [mm]	other results
COC(=O)c1c(C)nc(C)c2c1C(=O)C(Br)=C(NC[C@H]1O[C@@H]3OC(C)(C)O[C@@H]3[C@H]3OC(C)(C)O[C@H]31)C2=O	0	< 10	0	0	0	0	0	0	0	0	–
CC1(C)O[C@H]2O[C@H](CNC3=CC(=O)c4ccccc4C3=O)[C@H](O)[C@H]2O1	0	< 10	0	0	0	0	0	0	0	0	–
COC(=O)c1c(C)nc(C)c2c1C(=O)C(Br)=C(N)C2=O	0	10.1 to 14.4	22	0	28	17	22	23	0	30	MBC (Pseudomonas aeruginosa [8]): 32 µg/mL (≈ 94.4 µM); Activity (Staphylococcus aureus [9]): inactive; Activity (Staphylococcus aureus [10]): inactive; Activity (Staphylococcus aureus [11]): inactive; MIC [12]: 32 µg/mL (≈ 94.4 µM); MBC (Escherichia coli [13]): 8 µg/mL (≈ 23.6 µM); Ratio (Pseudomonas aeruginosa [14]): 1; Activity (Staphylococcus simulans [15]): inactive; MIC (Escherichia coli [16]): 8 µg/mL (≈ 23.6 µM); MIC (Pseudomonas aeruginosa [17]): 32 µg/mL (≈ 94.4 µM); MBC [18]: 32 µg/mL (≈ 94.4 µM); Ratio (Escherichia coli [19]): 1; Ratio [20]: 1; Activity (Staphylococcus simulans [21]): inactive; Activity (Staphylococcus aureus [22]): inactive
COC(=O)c1c(C)nc(C)c2c1C(=O)C=C(NC[C@H]1O[C@@H](OC)[C@@H]3OC(C)(C)O[C@@H]31)C2=O	0	< 10	0	0	0	0	0	0	0	0	–
CC1(C)O[C@H]2[C@@H](O1)[C@@H](CNC1=CC(=O)c3ccccc3C1=O)O[C@@H]1OC(C)(C)O[C@@H]12	0	< 10	0	0	0	0	0	0	0	0	–
COC(=O)c1c(C)nc(C)c2c1C(=O)C(Cl)=C(NC[C@H]1O[C@@H]3OC(C)(C)O[C@@H]3[C@H]3OC(C)(C)O[C@H]31)C2=O	0	< 10	0	0	0	0	0	0	0	0	–
CC1(C)O[C@H]2[C@@H](O1)[C@@H](CNC1=C(Br)C(=O)c3ccccc3C1=O)O[C@@H]1OC(C)(C)O[C@@H]12	0	10.1 to 14.4	0	0	0	0	0	0	0	0	–
COC(=O)c1c(C)nc(C)c2c1C(=O)C(Cl)=C(NC[C@H]1O[C@@H](OC)[C@@H]3OC(C)(C)O[C@@H]31)C2=O	0	< 10	0	0	0	0	0	0	0	0	–
COC(=O)c1c(C)nc(C)c2c1C(=O)C=C(N)C2=O	0	< 10	0	0	0	0	0	0	0	0	–
O=C(O)c1cn(C2CC2)c2cc(N3CCNCC3)c(F)cc2c1=O [CIPROFLOXACIN]	–	–	–	27	36	–	–	–	28	35	–
CO[C@@H]1O[C@H](CNC2=CC(=O)c3ccccc3C2=O)[C@H]2OC(C)(C)O[C@@H]12	0	< 10	0	0	0	0	0	0	0	0	–

— ChEMBL document CHEMBL4270541, “Synthesis and antimicrobial evaluation of amino sugar-based naphthoquinones and isoquinoline-5,8-diones and their halogenated compounds” (Eur J Med Chem, 2018)
